Only some compounds are listed: those with a hit (about 3.8% of all), similar ones and a draw of the others.
SIRT5 inh: SIRT5 desuccinylase inhibitors, primary screen, biochemical, fluorescence imaging, single point, set 5 | NAD-dependent protein deacylase sirtuin-5, mitochondrial (Homo sapiens), Q9NXA8 | Purified SirT5, succinyl-peptide AMC, trypsin-coupled fluorescence | inhibition, % at 15 µM | actives 1.1% (n = 330,000) | AID 652115, 2013; in the data active means inhibition above about 15%; inconclusive means no clear call, values can overlap the other calls
Target sequence (Q9NXA8 whole entry, looked up): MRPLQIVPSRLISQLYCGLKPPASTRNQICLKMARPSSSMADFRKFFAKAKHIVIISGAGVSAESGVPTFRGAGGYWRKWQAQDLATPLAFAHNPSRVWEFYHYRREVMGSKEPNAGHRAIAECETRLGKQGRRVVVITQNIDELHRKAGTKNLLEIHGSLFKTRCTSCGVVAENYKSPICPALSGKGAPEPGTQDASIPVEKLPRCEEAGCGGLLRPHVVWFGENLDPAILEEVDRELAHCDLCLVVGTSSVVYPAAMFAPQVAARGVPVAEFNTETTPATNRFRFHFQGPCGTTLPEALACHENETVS
XiGFP reactiv: activators of inactive X chromosome reactivation, primary screen, imaging, XiGFP fibroblasts, GFP high-content imaging, set 2; XiGFP mouse fibroblasts, % GFP-positive cells imaging, 3 d; cells co-treated with 5-aza-dC sensitizer; scaled so ellipticine positive control = 100%; activation, % at 7.58 µM; AID 743238, 2013; actives 0.055% (n = 360,000);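 active means mean normalized replicate activation at least 10% and every replicate at or above 10%; inconclusive means only one of the two criteria met; inactive means mean below 10% and not all replicates reach 10%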;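 further: 0% = median of on-plate neutral control wells and 100% = ellipticine 6 µM median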
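System: XiGFP fibroblasts, SV40-immortalized. Medium: DMEM plus 5-aza-dC sensitizer. Doses: single point. Timing: 3 d treatment, 15 min room-temperature fixation. Control set: ellipticine 6 µM.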
FN deposition inh: inhibitors of fibronectin matrix deposition, primary screen, AH1F cells, Alexa488-fibronectin fluorescence, plate reader. AH1F fibroblasts, overnight. actives 0.086% (n = 350,000). AID 743247, 2014. inhibition, % at 12.6 µM;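 active means mean inhibition across replicates of 30% or more, regardless of how many single replicates reach that level; inconclusive means mean under 30% yet at least half of replicates reach 30%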;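 further: positive control wells lacked labelled fibronectin entirely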
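Assay system: AH1F fibroblast monolayer, labelled fibronectin deposition. Amount: 10000 cells per well. Also added: labelled fibronectin 24 nM. Compound: single-point pinned compound. Incubation: cell attachment 1 h, compound and FN exposure overnight. Detection: fluorescence after three HBSS washes, excitation 485 nm, emission 525 nm. Read-out: inhibition of fibronectin deposition signal.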
ARNT TACC3 PPI: disruptors of ARNT/TACC3 protein interaction, primary screen, biochemical, AlphaScreen, single concentration; actives 0.66% (n = 390,000); AlphaScreen His-ARNT PAS-B/GST-TACC3 binding, luminescence; TACC3 fragment carries E629A point mutation; inhibition, % at 9.99 µM; Transforming acidic coiled-coil-containing protein 3 (Homo sapiens), Q9Y6A5;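 active means mean inhibition of replicates at least 50% and at least half of replicates each reaching 50%; inconclusive means half or more replicates reach 50% but mean below 50%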;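 further: 0% = complete ARNT plus TACC3 wells and 100% = ARNT alone without TACC3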
DENV2 CPE: inhibitors of DENV2 cytopathic effect, primary screen, cell-based, plate reader, single concentration; DENV2-infected cells, cytopathic effect rescue; CPE inhibition, % at 9.99 µM; actives 1.7% (n = 350,000); AID 651640, 2012; in the data active means CPE inhibition above about 20%, passing the limit was not always enough; inconclusive means no clear call, values can overlap the other calls; tested in BHK-21 cells;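 further: 0% = median of neutral control wells and 100% = median of positive control wells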
FGF22 binding: binders of human FGF22 protein, primary screen, FGF22 synaptogenesis inhibitor project, biophysical, thermal shift, single point; activity (Tm shift, normalised), % at 9.99 µM; actives 1.5% (n = 340,000); recombinant FGF22 thermal shift, SYPRO orange fluorescence; percent of sucrose octasulfate shift, DMSO zero; Fibroblast growth factor 22 (Homo sapiens), Q9HCT0;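 active means mean Tm shift, scaled 0 neutral to 100 positive control, at about 1.3% or above, every replicate too, limit read from the data; inconclusive means no clear call, values can overlap the other calls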
Target sequence (Q9HCT0 whole entry, looked up): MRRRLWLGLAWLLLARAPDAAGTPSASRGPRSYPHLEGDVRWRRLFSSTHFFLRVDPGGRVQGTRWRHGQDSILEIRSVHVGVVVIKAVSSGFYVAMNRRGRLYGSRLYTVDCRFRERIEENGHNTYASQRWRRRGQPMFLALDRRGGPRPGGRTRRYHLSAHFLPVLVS
Numbers without * were called inactive; ? = inconclusive; . = no result given.

SMILES	SIRT5 inh	XiGFP reactiv	FN deposition inh	ARNT TACC3 PPI	DENV2 CPE	FGF22 binding
COc1ccccc1CN1CC(C(=O)NCc2nccn2C)CCC1=O (configuration not stated)	-4	0	2	-2	31*	0
COc1ccc(S(=O)(=O)N[C@@H]2C=C[C@@H](CC(=O)NCCc3ccncc3)O[C@@H]2CO)cc1	-1	0	-3	9	7	0
N#C[C@H]1[C@@H](c2ccccc2-c2cccc(F)c2)[C@@H](CO)N1C(=O)C1CCC1	2	0	-7	.	-10	0
C[C@@H]1CN([C@@H](C)CO)S(=O)(=O)c2ccc(C#C[C@@H](C)O)cc2O[C@@H]1CN(C)CC1CCOCC1	.	0	1	-5	-2	0
COc1ccc(Cl)cc1Nc1nnc(-c2ccncc2)s1	-3	0	4	17	?	0
Cc1ccc([C@@H]2[C@@H]3C(=O)N(C)C(=O)[C@@H]3[C@]3(C)C(=O)N(Cc4ccc(-c5ccccc5)cc4)CC(=O)N23)o1	.	0	8	-3	92*	0
OC(CNCc1ccccn1)c1ccccc1 (configuration not stated)	-5	0	3	48*	6	0
Cc1csc(N/N=C/c2ccccn2)n1	-2	0	-6	59*	-1	.
C/C=C/c1ccc([C@H]2[C@@H](CO)N3C(=O)CN(S(=O)(=O)c4cccc(F)c4)C[C@H]23)cc1	1	0	.	.	4	.
Cc1ccc(S(=O)(=O)N2CC[C@H]3[C@H](CO)Nc4ccc(-c5cccc(C(=O)N(C)C)c5)cc4[C@H]32)cc1	0	0	31*	1	-24	0
C#CCN1C=C(C(=O)OCC)C(C)N(Cc2ccccc2I)S1(=O)=O (configuration not stated)	-5	0	.	0	74*	0
Nc1nc(CN2CCCCCC2)nc(Nc2ccc(F)cc2)n1	.	.	-6	48*	.	.
Cc1cc(C)nc(SCCn2c(N3CCCCC3)nc3c2c(=O)n(C)c(=O)n3C)n1	.	.	-17	13	.	.
CCN1CCN(Cc2ccc(NC(=O)c3cc(NC(=O)c4cnn(-c5ccccc5)c4N)cc(OC)c3)cc2C(F)(F)F)CC1	.	0	-16	4	82*	0
Cc1ccc([C@@H]2[C@@H]3C(=O)N(c4ccccc4)C(=O)[C@@H]3[C@]3(C)C(=O)N(Cc4ccccc4)CC(=O)N23)o1	-6	0	0	1	-17	0
O=C(COCc1ccccc1)N[C@@H]1c2ccccc2CC[C@H]1OCc1ccccc1	-3	0	0	-4	-2	0
COc1ccccc1NC(=S)NC12CN3CN(CN(C3)C1)C2	-3	0	10	0	-4	.
Cc1cc(OCC(=O)N2CCc3ccccc3C2)c(C)cc1Br	2	0	1	-4	-2	18*
Cc1cc(NN=Cc2ccccn2)nc2ccccc12	.	0	-8	.	16	0
C[C@@H]1CN([C@H](C)CO)C(=O)Cc2cc(NC(=O)C3CCCCC3)ccc2O[C@@H]1CN(C)S(=O)(=O)c1ccc(Cl)cc1	5	0	.	-6	2	0
CCCCC1=CC2=C(c3ccco3)C(=O)C(C)(OC(=O)c3ccc(OC)cc3)C(=O)C2=CN1C1CC1 (configuration not stated)	.	0	-5	-3	53*	0
O=C(Nc1nnc(C2=COCCO2)o1)c1ccc(Cl)cc1	-2	0	-5	52*	-6	0
CO[C@H]1CN(C)C(=O)c2ccc(NS(=O)(=O)c3ccccc3)cc2OC[C@H](C)N(Cc2ccccn2)C[C@H]1C	.	0	-2	11	9	0
OCCC1CN(Cc2cnn(-c3ccccc3Cl)c2)CCN1Cc1ccsc1 (configuration not stated)	-3	0	6	2	4	49*
CO[C@H]1CN(C)C(=O)c2ccc(NC(=O)c3ccccc3)cc2OC[C@H](C)N(C(=O)CN(C)C)C[C@@H]1C	.	0	6	.	.	.
SMILES	SIRT5 inh	XiGFP reactiv	FN deposition inh	ARNT TACC3 PPI	DENV2 CPE	FGF22 binding
O=C(COC(=O)Cc1ccc(Cl)cc1)Nc1c(F)cccc1F	9	0	-2	.	2	44*
CCNC(=O)[C@H]1[C@H](CO)[C@H]2Cn3c(ccc(-c4cncnc4)c3=O)[C@H]2N1Cc1ccc2c(c1)OCO2	-1	0	.	-4	5	0
N=c1c(C(=O)NCc2ccco2)cc2c(=O)n3ccccc3nc2n1CCc1ccccc1	.	.	.	35	.	.
COc1ccc(NC(=O)Nc2ccc3c(c2)CC(=O)N([C@H](C)CO)C[C@@H](C)[C@H](CN(C)C(=O)Nc2ccc4c(c2)OCO4)O3)cc1	1	-1	.	-1	-1	0
CCOc1ccc(/C=C/C(=O)CCC(=O)O)cc1	1	0	-2	.	8	43*
CCOC(=O)[C@]12CCC=C1N(Cc1ccccc1)C(=O)[C@H](CC(=O)NCc1cccs1)C2	.	0	13	.	-5	0
COc1cc(-c2nnc(NC(=O)c3ccc(S(=O)(=O)N4CCOCC4)cc3)o2)cc(OC)c1OC	-1	0	-14	.	15	1
C[C@@H]1CN([C@H](C)CO)C(=O)c2cccc(NC(=O)c3ccc(-c4nccs4)cc3)c2O[C@@H]1CN(C)C(=O)Nc1ccccc1	6	-1	.	-1	-10	3.2*
CCOC(=O)c1ccc(NC(=O)c2cc3c(s2)CCC3)cc1	-4	0	-11	5	-1	45*
O=C(COC(=O)Cc1ccc(Cl)cc1)Nc1ccccc1F	.	0	2	-2	-1	0
COc1cccc(C(=O)Nc2cc3c(cc2C(C)=O)OCCO3)c1	-2	0	1	.	76*	0
COC(=O)[C@@]12CCCN1[C@H](c1ccc(-c3cccc(Cl)c3)cc1)[C@H]1C(=O)N(C)C(=O)[C@H]12	1	0	1	-4	-15	0
